Measured values from ChEMBL document CHEMBL1177716, “Kinesin spindle protein (KSP) inhibitors with 2,3-fused indole scaffolds” (J Med Chem, 2010).
Calls of active or inactive are those of the source. The rule behind the calls is not given here.

Tests used:
[1] = target: T1, Kinesin-like protein KIF11 (Homo sapiens, UniProt P52732); test: Inhibition of human C-terminally His6-tagged microtubule-activated KSP motor domain ATPase activity after 30 mins by luciferase-derived luminescence assay
T1 sequence (P52732 whole entry): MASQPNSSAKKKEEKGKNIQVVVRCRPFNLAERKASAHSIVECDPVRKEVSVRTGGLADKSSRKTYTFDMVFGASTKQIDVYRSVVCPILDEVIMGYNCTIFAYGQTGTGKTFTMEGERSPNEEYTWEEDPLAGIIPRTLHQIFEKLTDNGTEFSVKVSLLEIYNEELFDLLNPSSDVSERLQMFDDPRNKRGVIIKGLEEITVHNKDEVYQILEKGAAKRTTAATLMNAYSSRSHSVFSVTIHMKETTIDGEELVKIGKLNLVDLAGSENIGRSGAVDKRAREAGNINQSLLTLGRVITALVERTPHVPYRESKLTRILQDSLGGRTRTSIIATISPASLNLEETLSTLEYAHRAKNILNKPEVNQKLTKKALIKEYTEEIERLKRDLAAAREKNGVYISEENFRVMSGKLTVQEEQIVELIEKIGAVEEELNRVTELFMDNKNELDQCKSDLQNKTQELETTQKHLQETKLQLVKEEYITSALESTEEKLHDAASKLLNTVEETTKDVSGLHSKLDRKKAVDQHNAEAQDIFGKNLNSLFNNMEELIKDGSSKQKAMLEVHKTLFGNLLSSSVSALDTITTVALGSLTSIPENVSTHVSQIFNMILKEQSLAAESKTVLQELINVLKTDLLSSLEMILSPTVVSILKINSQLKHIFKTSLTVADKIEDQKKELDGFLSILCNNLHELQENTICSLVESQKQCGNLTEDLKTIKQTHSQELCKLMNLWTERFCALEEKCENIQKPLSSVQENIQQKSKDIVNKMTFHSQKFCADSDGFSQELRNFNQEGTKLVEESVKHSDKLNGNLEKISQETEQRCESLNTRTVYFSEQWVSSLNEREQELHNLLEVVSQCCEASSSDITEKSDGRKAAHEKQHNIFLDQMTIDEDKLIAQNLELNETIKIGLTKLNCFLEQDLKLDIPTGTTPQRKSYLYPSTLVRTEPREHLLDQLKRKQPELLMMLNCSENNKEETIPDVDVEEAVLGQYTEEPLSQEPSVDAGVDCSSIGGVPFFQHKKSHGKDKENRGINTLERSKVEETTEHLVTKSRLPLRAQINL

[2] = tested on: HeLa; test: Cytotoxicity against human HeLa cells after 48 hrs […]; format: functional, cell-based; conditions: for IC50: Homo sapiens, HeLa, 48 h
[3] = tested on: HeLa; test: Cell cycle arrest in human HeLa cells assessed as accumulation at M phase at 36 uM after 20 hrs by DAPI staining relative to taxol; format: functional; conditions: in the assay text read “at 32 uM” for “at 36 uM”
Summary of the method: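 HeLa cells were exposed to compound for 20 h and scored for M-phase arrest. Mitotic index was expressed as a percentage of the induction given by 0.1 μM taxol.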

[4] = tested on: HeLa; test: Cell cycle arrest in human HeLa cells assessed as accumulation at G2/M phase with incomplete chromosome condensation at 36 uM after 20 hrs by DAPI staining; format: functional, cell-based
[5] = tested on: HeLa; test: Cytotoxicity against human HeLa cells at 60 uM after 48 hrs […]; format: functional
[6] = species: Sus scrofa; test: Inhibition of pig brain topoisomerase 2-mediated supercoiled DNA relaxation after 20 mins by agarose gel electrophoresis analysis
Summary of the method: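 Supercoiled DNA was incubated with topo II, with or without test compound. Gel lanes included supercoiled DNA alone, DNA plus enzyme without compound, and DNA plus enzyme with AMSA as the reference inhibitor.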

[7] = species: Sus scrofa; test: Inhibition of pig brain topoisomerase 1-mediated supercoiled DNA relaxation after 20 mins by agarose gel electrophoresis analysis
Summary of the method: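 Supercoiled DNA was incubated with topo I, with or without test compound. Gel lanes included supercoiled DNA alone, DNA plus enzyme without compound, and DNA plus enzyme with camptothecin as the reference inhibitor.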

Structure (SMILES) | IC50 [1] [µM] | IC50 [2] [µM] | inhibition at 60 µM [5] [%] | also measured
CCCCN1C(=O)[C@@H]2Cc3c([nH]c4ccccc34)[C@@H](c3cccc(O)c3)N2C1=O | 7.1 | 8.6 | – | –
CC(C)(C)c1ccc2[nH]c3ccccc3c2c1 | 0.24 | 6.5 | – | Activity [3]: 76%; Activity [4]: Active
CC(C)(C)Oc1ccc2c(c1)[nH]c1ccccc12 | 3.2 | – | < 50 | inhibition (INH) [2]: <50%
O=Cc1ccc2[nH]c3ccccc3c2c1 | 17 | – | < 50 | –
CC(C)c1ccc2c(c1)[nH]c1ccccc12 | 1.5 | 1.5 | – | –
Cc1ccc2[nH]c3ccc(C(F)(F)F)cc3c2c1 | 8.8 | – | < 50 | –
CCc1ccc2c(c1)[nH]c1ccccc12 | 2.8 | – | < 50 | –
CC(C)(C)c1ccc2c(c1)[nH]c1cc(C(F)(F)F)ccc12 | 1.4 | – | < 50 | –
FC(F)(F)c1cccc2c1[nH]c1ccccc12 | 3.3 | – | < 50 | –
Cn1c2ccccc2c2ccc(C(F)(F)F)cc21 | 5.6 | – | < 50 | –
Cc1cccc2c1[nH]c1ccccc12 | 23 | – | < 50 | –
Cc1ccc2c(c1)[nH]c1ccccc12 | 22 | – | < 50 | –
Oc1ccc2c(c1)[nH]c1ccccc12 | – | – | < 50 | –
COC(=O)c1ccc2[nH]c3cc(C(C)(C)C)ccc3c2c1 | 0.39 | – | < 50 | –
c1ccc2c(c1)[nH]c1cc3c(cc12)CCCC3 | 25 | – | < 50 | –
COc1ccc2c(c1)[nH]c1c(C)nccc12 | – | – | – | inhibition [6]: Active; inhibition [7]: Active
FC(F)(F)Oc1ccc2c(c1)[nH]c1ccccc12 | 0.51 | 29 | – | –
c1ccc2c(c1)[nH]c1c3c(ccc12)CCCC3 | 1.6 | 30 | – | –
O=Cc1ccc2c(c1)[nH]c1ccccc12 | 13 | – | < 50 | –
Cc1ccc2c(c1)[nH]c1ccc(F)cc12 | 7.5 | – | < 50 | –
COC(=O)c1ccc2c(c1)[nH]c1ccccc12 | 11 | – | < 50 | –
c1ccc2c(c1)ccc1c3ccccc3[nH]c21 | 4.6 | – | < 50 | –
Cc1ccc2c(c1)[nH]c1ccc(C(F)(F)F)cc12 | 11 | 35 | – | –
CC(=O)c1ccc2[nH]c3cc(C)ccc3c2c1 | 1.6 | 51 | – | –
FC(F)c1ccc2c(c1)[nH]c1ccccc12 | 0.87 | 46 | – | –
CC(C)(C)c1cccc2c1[nH]c1ccccc12 | 14 | 41 | – | –
CC(C)(C)c1ccc2c(c1)[nH]c1ccc(C(=O)O)cc12 | 11 | – | < 50 | –
